# Data from ChEMBL document CHEMBL4190374, “Structure-Function Evaluation of Imidazopyridine Derivatives Selective for δ-Subunit-Containing γ-Aminobutyric Acid Type A (GABAA) Receptors” (J Med Chem, 2018).
# How the values were obtained:
# [1] = species on record: Rattus norvegicus; assay: Selectivity ratio of IC50 for rat GABA-A receptor alpha6beta3delta expressed in HEK293 cells to IC50 for rat GABA-A receptor alpha6beta2delta expressed in HEK293 cells; assay type: cell-based
# [2] = molecular target: Gamma-aminobutyric acid receptor subunit alpha-1/beta-3/gamma-2 (Rattus norvegicus) (UniProt P18508+P62813+P63079); assay: Modulation of rat […] GABA-A receptor alpha1beta3gamma2 expressed in HEK293 cells up to 10 uM in presence of GABA by patch-clamp assay relative to control; assay type: cell-based
# Procedure, shortened: (§1)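 Rat GABA-A subunits were transiently co-transfected with eGFP into HEK293 cells on coverslips. Fluorescent cells were recorded by whole-cell patch clamp 48 h later; bath pH 7.4, KCl/KOH pipette pH 7.2. Compound was applied at increasing concentrations up to 10 µM with the receptor-specific GABA EC20. Peak currents were fitted logistically for EC50, Hill and % modulation, as mean ± S.E.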
# [3] = molecular target: Gamma-aminobutyric acid receptor subunit alpha-1/beta-3/delta (Rattus norvegicus, UniProt P18506+P62813+P63079); assay: Modulation of rat […] GABA-A receptor alpha1beta3delta expressed in HEK293 cells in presence of GABA by patch-clamp assay; assay type: cell-based; procedure, shortened: as §1
# [4] = molecular target: Gamma-aminobutyric acid receptor subunit alpha-4/beta-3 (Rattus norvegicus) (UniProt P28471+P63079); assay: Agonist activity at rat […] GABA-A receptor alpha4beta3 expressed in HEK293 cells assessed as ratio of I0 to GABA Imax at 10 uM in absence of GABA by patch-clamp assay; assay type: cell-based
# Procedure, shortened: (§2)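 Whole-cell patch clamp on single fluorescent HEK 293 cells 48 h after transient co-transfection with rat subunit cDNAs plus eGFP. Extracellular solution 135 mM NaCl, 5.3 mM KCl, 2 mM CaCl2, 2 mM MgSO4, 10 mM HEPES pH 7.4, perfused 3 mL/min. Compound at 10 µM without GABA. Current expressed relative to 1 mM GABA at the same receptor (I0/Imax GABA), mean ± S.D. of n experiments.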
# [5] = tested on: GABA-A receptor alpha6beta3delta (++); assay: Modulation of rat eGFP-fused GABA-A receptor alpha6beta3delta expressed in HEK293 cells up to 10 uM in presence of GABA by patch-clamp assay relative to control
# [6] = molecular target: GABA-A receptor alpha6beta3delta (++); assay: Modulation of rat eGFP-fused GABA-A receptor alpha6beta3delta expressed in HEK293 cells in presence of GABA by patch-clamp assay
# [7] = molecular target: T1, Gamma-aminobutyric acid receptor subunit alpha-4/beta-3/gamma-2 (Rattus norvegicus) (UniProt P18508+P28471+P63079); assay: Displacement of [3H]EBOB from rat GABA-A receptor alpha4beta3gamma2 expressed in HEK293 cell membranes up to 10 uM after 90 mins by liquid scintillation counting analysis relative to control
# Procedure, shortened: (§3)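 Crude membranes from HEK 293 cells transiently Ca-phosphate-transfected with rat subunit cDNAs, harvested at 48 h. Membranes (150-200 µg protein) incubated with 3 nM [3H]EBOB in 50 mM Tris/citrate pH 7.3 plus 0.2 M NaCl. Compound up to 10 µM, final DMSO 0.1%, no GABA, 90 min at 21 °C. Bound radioligand collected by GF/C filtration and counted by scintillation.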
# [8] = molecular target: Gamma-aminobutyric acid receptor subunit alpha-6/beta-2 (Rattus norvegicus, UniProt P30191+P63138); assay: Displacement of [3H]EBOB from rat GABA-A receptor alpha6beta2 expressed in HEK293 cell membranes after 90 mins by liquid scintillation counting analysis; procedure, shortened: as §3
# [9] = molecular target: T1, Gamma-aminobutyric acid receptor subunit alpha-4/beta-3/gamma-2 (Rattus norvegicus); assay: Agonist activity at rat […] GABA-A receptor alpha4beta3gamma2 expressed in HEK293 cells assessed as ratio of I0 to GABA Imax at 10 uM in absence of GABA by patch-clamp assay; assay type: cell-based; procedure, shortened: as §2
# [10] = molecular target: T2, Gamma-aminobutyric acid receptor subunit alpha-6/beta-3 (Rattus norvegicus) (UniProt P30191+P63079); assay: Displacement of [3H]EBOB from rat GABA-A receptor alpha6beta3 expressed in HEK293 cell membranes up to 10 uM after 90 mins by liquid scintillation counting analysis relative to control; procedure, shortened: as §3
# [11] = molecular target: T3, Gamma-aminobutyric acid receptor subunit alpha-4/beta-3/delta (Rattus norvegicus, UniProt P18506+P28471+P63079); assay: Modulation of rat […] GABA-A receptor alpha4beta3delta expressed in HEK293 cells in presence of GABA by patch-clamp assay; assay type: cell-based; procedure, shortened: as §1
# [12] = molecular target: T3, Gamma-aminobutyric acid receptor subunit alpha-4/beta-3/delta; assay: Displacement of [3H]EBOB from rat GABA-A receptor alpha4beta3delta expressed in HEK293 cell membranes after 90 mins by liquid scintillation counting analysis; procedure, shortened: as §3
# [13] = species on record: Rattus norvegicus; assay: Selectivity ratio of IC50 for rat GABA-A receptor alpha6beta2gamma2 expressed in HEK293 cells to IC50 for rat GABA-A receptor alpha6beta2delta expressed in HEK293 cells; assay type: cell-based
# [14] = molecular target: T2, Gamma-aminobutyric acid receptor subunit alpha-6/beta-3 (Rattus norvegicus); assay: Agonist activity at rat […] GABA-A receptor alpha6beta3 expressed in HEK293 cells assessed as ratio of I0 to GABA Imax at 10 uM in absence of GABA by patch-clamp assay; assay type: cell-based; procedure, shortened: as §2
# [15] = molecular target: Gamma-aminobutyric acid receptor subunit alpha-1/beta-3/gamma-2 (Rattus norvegicus, UniProt P18508+P62813+P63079); assay: Modulation of rat […] GABA-A receptor alpha1beta3gamma2 expressed in HEK293 cells in presence of GABA by patch-clamp assay; assay type: cell-based; procedure, shortened: as §1
# [16] = molecular target: Gamma-aminobutyric acid receptor subunit alpha-4/beta-3/delta (Rattus norvegicus) (UniProt P18506+P28471+P63079); assay: Displacement of [3H]EBOB from rat GABA-A receptor alpha4beta3delta expressed in HEK293 cell membranes up to 10 uM after 90 mins by liquid scintillation counting analysis relative to control; procedure, shortened: as §3
# [17] = species on record: Rattus norvegicus; assay: Selectivity ratio of IC50 for rat GABA-A receptor alpha6beta3gamma2 expressed in HEK293 cells to IC50 for rat GABA-A receptor alpha6beta3delta expressed in HEK293 cells; assay type: cell-based
# [18] = species on record: Rattus norvegicus; assay: Selectivity ratio of IC50 for rat GABA-A receptor alpha6beta3 expressed in HEK293 cells to IC50 for rat GABA-A receptor alpha6beta3delta expressed in HEK293 cells; assay type: cell-based
# [19] = molecular target: Gamma-aminobutyric acid receptor subunit alpha-6/beta-3/gamma-2 (Rattus norvegicus) (UniProt P18508+P30191+P63079); assay: Agonist activity at rat […] GABA-A receptor alpha6beta3gamma2 expressed in HEK293 cells assessed as ratio of I0 to GABA Imax at 10 uM in absence of GABA by patch-clamp assay; assay type: cell-based; procedure, shortened: as §2
# [20] = molecular target: GABA A receptor alpha-6/beta-2/gamma-2 (Rattus norvegicus) (UniProt P18508+P30191+P63138); assay: Displacement of [3H]EBOB from rat GABA-A receptor alpha6beta2gamma2 expressed in HEK293 cell membranes up to 10 uM after 90 mins by liquid scintillation counting analysis relative to control; procedure, shortened: as §3
# T3 sequence (P18506 whole entry): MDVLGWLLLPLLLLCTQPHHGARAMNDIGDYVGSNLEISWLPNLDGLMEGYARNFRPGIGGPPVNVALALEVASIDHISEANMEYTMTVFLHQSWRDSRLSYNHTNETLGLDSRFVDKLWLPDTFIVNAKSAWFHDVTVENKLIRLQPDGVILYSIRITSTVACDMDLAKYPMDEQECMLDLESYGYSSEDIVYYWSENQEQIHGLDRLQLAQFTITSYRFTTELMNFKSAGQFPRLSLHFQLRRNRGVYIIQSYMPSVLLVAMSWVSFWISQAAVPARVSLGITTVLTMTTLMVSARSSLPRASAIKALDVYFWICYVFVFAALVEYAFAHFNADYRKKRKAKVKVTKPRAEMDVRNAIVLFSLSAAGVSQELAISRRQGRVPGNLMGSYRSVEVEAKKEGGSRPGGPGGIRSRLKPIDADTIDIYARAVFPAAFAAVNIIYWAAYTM
# T3 sequence (P28471 whole entry): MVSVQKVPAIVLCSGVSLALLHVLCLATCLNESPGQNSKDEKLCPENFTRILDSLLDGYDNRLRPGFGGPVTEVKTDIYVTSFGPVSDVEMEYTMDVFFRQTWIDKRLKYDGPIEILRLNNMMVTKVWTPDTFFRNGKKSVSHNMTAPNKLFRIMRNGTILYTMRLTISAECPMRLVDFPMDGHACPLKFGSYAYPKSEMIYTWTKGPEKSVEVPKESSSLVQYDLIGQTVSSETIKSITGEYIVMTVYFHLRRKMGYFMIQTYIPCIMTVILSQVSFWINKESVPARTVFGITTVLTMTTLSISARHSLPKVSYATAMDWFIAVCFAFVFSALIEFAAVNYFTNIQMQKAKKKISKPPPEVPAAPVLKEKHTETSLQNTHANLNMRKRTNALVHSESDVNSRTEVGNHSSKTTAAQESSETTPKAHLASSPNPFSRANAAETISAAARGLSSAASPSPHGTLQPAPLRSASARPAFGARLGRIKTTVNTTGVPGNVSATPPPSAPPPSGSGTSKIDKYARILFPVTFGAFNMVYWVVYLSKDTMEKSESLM
# T3 sequence (P63079 whole entry): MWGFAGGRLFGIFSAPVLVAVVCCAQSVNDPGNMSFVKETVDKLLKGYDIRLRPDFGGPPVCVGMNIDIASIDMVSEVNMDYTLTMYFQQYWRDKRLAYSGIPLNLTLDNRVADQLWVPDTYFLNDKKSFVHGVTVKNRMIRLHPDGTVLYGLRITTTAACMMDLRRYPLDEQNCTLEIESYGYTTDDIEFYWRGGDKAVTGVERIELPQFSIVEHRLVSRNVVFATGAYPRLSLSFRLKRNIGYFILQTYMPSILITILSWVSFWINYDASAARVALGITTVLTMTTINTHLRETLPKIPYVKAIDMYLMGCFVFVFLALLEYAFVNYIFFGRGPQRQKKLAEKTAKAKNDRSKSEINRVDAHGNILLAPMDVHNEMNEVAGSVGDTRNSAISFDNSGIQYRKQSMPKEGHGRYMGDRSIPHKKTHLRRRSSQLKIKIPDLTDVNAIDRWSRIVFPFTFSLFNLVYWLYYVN
# Gamma-aminobutyric acid receptor subunit alpha-6/beta-2, sequence (P30191 whole entry): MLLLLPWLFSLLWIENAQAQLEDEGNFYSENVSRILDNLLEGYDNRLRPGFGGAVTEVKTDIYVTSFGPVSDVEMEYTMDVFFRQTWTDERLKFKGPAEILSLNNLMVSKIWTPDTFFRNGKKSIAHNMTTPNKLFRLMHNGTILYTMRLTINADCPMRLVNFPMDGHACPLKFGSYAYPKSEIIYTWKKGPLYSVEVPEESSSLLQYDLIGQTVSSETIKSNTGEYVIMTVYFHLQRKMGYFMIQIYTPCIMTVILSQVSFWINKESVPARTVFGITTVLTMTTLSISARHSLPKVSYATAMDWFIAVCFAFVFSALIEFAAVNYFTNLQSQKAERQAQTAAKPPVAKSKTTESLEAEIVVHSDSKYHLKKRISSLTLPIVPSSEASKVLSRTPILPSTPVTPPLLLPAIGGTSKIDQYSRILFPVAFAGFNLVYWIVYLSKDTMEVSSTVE
# Gamma-aminobutyric acid receptor subunit alpha-6/beta-2, sequence (P63138 whole entry): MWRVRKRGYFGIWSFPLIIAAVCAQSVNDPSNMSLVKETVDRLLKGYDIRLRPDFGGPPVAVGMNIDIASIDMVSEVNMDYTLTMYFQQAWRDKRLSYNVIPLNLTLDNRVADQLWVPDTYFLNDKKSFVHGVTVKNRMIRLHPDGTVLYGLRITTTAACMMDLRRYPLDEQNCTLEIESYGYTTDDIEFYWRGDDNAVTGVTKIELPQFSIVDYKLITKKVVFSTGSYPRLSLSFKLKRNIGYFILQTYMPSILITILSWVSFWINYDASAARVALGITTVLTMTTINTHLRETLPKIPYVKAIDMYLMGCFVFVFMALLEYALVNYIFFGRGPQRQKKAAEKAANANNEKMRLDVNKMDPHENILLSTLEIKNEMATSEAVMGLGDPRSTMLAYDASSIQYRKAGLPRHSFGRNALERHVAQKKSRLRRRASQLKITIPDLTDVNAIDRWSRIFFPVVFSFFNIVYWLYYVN
# Gamma-aminobutyric acid receptor subunit alpha-1/beta-3/gamma-2, sequence (P18508 whole entry): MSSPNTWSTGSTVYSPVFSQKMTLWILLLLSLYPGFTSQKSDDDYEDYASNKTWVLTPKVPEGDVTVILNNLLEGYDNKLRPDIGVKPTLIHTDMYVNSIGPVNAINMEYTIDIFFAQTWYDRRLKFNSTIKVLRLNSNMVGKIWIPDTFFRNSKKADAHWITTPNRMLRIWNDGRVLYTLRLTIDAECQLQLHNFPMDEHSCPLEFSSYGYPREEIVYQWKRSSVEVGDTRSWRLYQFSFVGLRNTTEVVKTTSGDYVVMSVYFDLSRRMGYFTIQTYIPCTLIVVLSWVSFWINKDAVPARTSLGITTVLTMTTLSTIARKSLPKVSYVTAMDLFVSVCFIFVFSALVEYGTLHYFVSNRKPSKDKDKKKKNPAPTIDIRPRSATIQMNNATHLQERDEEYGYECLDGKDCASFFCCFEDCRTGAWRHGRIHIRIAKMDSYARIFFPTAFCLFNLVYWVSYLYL
# Gamma-aminobutyric acid receptor subunit alpha-1/beta-3/gamma-2, sequence (P62813 whole entry): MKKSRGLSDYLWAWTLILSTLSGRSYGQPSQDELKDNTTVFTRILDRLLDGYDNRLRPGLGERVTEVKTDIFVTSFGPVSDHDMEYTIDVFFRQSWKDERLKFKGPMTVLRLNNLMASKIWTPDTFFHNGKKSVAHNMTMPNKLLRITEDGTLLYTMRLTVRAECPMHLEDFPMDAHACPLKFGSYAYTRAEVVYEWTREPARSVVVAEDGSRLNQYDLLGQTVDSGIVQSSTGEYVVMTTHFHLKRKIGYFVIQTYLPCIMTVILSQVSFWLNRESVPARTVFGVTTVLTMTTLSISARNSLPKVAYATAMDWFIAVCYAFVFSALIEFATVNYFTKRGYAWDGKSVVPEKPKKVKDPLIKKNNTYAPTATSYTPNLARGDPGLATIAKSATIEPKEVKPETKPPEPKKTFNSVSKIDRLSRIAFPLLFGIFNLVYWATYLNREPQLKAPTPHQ
# Gamma-aminobutyric acid receptor subunit alpha-1/beta-3/gamma-2, sequence (P63079 whole entry): as the sequence (P63079 whole entry) above
# Gamma-aminobutyric acid receptor subunit alpha-1/beta-3/delta, sequence (P18506 whole entry): as the sequence (P18506 whole entry) above
# Gamma-aminobutyric acid receptor subunit alpha-1/beta-3/delta, sequence (P62813 whole entry): as the sequence (P62813 whole entry) above
# Gamma-aminobutyric acid receptor subunit alpha-1/beta-3/delta, sequence (P63079 whole entry): as the sequence (P63079 whole entry) above
structure (smiles),measurement,setting,value
O=C(Nc1c(-c2cccs2)nc2c(Br)cc(Br)cn12)c1ccc(Cl)cc1,Ratio IC50,[1],2
same,Activity,[2],139%
same,EC50,[3],100 nM
same,Ratio,[4],0.124
same,Activity,[5],802%
same,EC50,[6],130 nM
same,Imax,[7],67%
same,IC50,[8],630 nM
same,Ratio,[9],0.163
same,Imax,[10],90%
same,EC50,[11],150 nM
same,IC50,[12],510 nM
same,Ratio IC50,[13],7
same,Ratio,[14],1.48
same,EC50,[15],2010 nM
same,Imax,[16],61%
same,Ratio IC50,[17],3
same,Ratio IC50,[18],2.5
same,Ratio,[19],1.12
same,Imax,[20],89%
